The source made the active and inactive calls. The rule behind the calls is not given here.
Tests used:
Toll-like receptor 7 [1] = biological target: T1, Toll-like receptor 7 (Homo sapiens, UniProt Q9NYK1); assay: Antagonist activity at TLR7 in human PBMC assessed as inhibition of gardiquimod-induced CCL2 release after 12 hrs by bead array assay; format: functional
T1 sequence (Q9NYK1 whole entry): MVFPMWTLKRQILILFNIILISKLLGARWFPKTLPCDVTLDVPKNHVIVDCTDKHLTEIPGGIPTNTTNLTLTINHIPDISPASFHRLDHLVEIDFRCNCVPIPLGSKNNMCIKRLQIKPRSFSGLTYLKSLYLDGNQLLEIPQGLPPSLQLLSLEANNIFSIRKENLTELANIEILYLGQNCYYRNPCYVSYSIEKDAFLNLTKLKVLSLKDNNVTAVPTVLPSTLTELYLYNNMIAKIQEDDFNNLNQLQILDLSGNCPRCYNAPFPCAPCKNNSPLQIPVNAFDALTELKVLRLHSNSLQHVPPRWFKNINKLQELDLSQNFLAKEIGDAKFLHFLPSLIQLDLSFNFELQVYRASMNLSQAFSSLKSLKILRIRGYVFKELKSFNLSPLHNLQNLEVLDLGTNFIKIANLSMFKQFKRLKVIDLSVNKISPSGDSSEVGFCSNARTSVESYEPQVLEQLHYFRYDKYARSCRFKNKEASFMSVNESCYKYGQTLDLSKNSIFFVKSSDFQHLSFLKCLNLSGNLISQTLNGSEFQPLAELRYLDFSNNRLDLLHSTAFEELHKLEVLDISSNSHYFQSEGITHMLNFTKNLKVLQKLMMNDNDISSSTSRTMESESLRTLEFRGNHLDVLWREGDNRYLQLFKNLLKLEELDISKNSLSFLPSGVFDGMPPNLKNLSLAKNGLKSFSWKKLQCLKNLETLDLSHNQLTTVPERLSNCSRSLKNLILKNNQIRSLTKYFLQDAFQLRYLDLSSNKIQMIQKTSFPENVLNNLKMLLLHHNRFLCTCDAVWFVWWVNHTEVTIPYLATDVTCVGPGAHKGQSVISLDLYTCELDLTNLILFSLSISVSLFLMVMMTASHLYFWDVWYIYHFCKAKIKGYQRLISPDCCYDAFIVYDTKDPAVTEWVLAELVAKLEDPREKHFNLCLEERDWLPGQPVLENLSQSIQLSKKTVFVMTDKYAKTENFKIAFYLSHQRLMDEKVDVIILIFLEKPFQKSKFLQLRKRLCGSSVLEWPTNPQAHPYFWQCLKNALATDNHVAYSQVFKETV
In short: (§1)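 Human PBMCs from healthy donors, isolated by Ficoll-Hypaque, 10⁶ cells per aliquot. Cells were incubated 12 h with graded test concentrations plus 10 μg/ml gardiquimod. Supernatants were diluted 1:20 and analytes measured in triplicate by cytokine/chemokine bead array. Three independent experiments.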

Toll-like receptor 8 [2] = biological target: T2, Toll-like receptor 8 (Homo sapiens, UniProt Q9NR97); assay: Antagonist activity at TLR8 in human PBMC assessed as inhibition of CL075-induced CXCL10 release after 12 hrs by bead array assay; format: functional
T2 sequence (Q9NR97 whole entry): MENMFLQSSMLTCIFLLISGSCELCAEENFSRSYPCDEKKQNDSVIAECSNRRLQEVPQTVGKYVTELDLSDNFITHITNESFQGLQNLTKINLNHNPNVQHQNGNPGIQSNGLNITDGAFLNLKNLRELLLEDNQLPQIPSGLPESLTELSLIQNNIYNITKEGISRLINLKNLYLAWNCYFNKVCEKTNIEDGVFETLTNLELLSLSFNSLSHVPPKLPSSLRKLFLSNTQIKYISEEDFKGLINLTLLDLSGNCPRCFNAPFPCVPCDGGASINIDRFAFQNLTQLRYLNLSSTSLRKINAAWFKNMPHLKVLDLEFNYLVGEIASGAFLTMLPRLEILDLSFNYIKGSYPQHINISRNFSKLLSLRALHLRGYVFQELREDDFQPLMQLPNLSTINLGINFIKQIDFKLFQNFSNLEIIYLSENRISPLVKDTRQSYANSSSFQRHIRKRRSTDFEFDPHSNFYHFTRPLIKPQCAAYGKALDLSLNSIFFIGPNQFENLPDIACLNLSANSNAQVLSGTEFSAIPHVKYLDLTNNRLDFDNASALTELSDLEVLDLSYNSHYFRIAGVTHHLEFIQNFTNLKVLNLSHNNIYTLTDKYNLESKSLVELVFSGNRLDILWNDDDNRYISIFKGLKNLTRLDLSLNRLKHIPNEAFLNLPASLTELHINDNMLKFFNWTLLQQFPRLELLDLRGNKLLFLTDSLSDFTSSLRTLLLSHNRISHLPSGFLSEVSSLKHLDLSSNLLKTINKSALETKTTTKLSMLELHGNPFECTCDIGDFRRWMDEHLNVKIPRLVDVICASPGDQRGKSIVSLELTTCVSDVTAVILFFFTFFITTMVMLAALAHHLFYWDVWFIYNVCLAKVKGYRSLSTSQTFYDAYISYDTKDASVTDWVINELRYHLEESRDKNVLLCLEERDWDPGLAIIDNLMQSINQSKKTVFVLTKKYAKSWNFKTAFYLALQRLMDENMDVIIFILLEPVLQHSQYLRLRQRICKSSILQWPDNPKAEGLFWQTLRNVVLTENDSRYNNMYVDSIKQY
In short: (§2)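 Ficoll-Hypaque-isolated healthy-donor PBMCs (10⁶ cells) were exposed 12 h to graded test concentrations together with 10 μg/ml CL075. Supernatants were diluted 1:20 and each cytokine or chemokine assayed in triplicate by bead array. Three independent experiments.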

Toll-like receptor 7 [3] = biological target: T1, Toll-like receptor 7; assay: Antagonist activity at TLR7 in human PBMC assessed as inhibition of gardiquimod-induced CXCL10 release after 12 hrs by bead array assay; format: functional; in short: as §1
Toll-like receptor 8 [4] = biological target: T2, Toll-like receptor 8; assay: Antagonist activity at TLR8 in human PBMC assessed as inhibition of CL075-induced IL-1beta release after 12 hrs by bead array assay; format: functional; in short: as §2
Toll-like receptor 7 [5] = biological target: T1, Toll-like receptor 7; assay: (§3) Antagonist activity at TLR7 in human PBMC assessed as inhibition of gardiquimod-induced IL-1beta release after 12 hrs by bead array assay; format: functional; in short: as §1
[6] = biological target: Toll-like receptor 3 (Homo sapiens) (UniProt O15455); assay: Agonist activity at human TLR3 HEK-Blue cells assessed as increase in NFkappaB activation by sAP reporter gene assay; format: functional, cell-based
In short: (§4)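 HEK293 cells stably transfected with human TLR3, TLR7 or TLR8 plus MD2 and an NF-κB/AP-1-driven secreted alkaline phosphatase reporter (HEK-Blue), kept in selection medium with zeocin and normocin. Cells at ~10^5 cells/ml were grown to confluency and then given graded concentrations of stimuli. Supernatant sAP was read spectrophotometrically at 620 nm with a chromogen in HEK-detection medium.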

Toll-like receptor 8 [7] = biological target: T2, Toll-like receptor 8; assay: Antagonist activity at TLR8 in human PBMC assessed as inhibition of CL075-induced IL-6 release after 12 hrs by bead array assay; format: functional; in short: as §2
Toll-like receptor 7 [8] = biological target: T1, Toll-like receptor 7; assay: Antagonist activity at TLR7 in human PBMC assessed as inhibition of gardiquimod-induced IL-8 release after 12 hrs by bead array assay; format: functional; in short: as §1
Toll-like receptor 8 [9] = biological target: T2, Toll-like receptor 8; assay: Antagonist activity at TLR8 in human PBMC assessed as inhibition of CL075-induced CCL2 release after 12 hrs by bead array assay; format: functional; in short: as §2
[10] = biological target: T3, Toll-like receptor 8 (Homo sapiens) (UniProt Q9NR97); assay: Inhibition of human TLR8 expressed in HEK-Blue cells by schild plot analysis
T3 sequence (whole entry): T2 sequence (Q9NR97 whole entry)

Toll-like receptor 7 [11] = biological target: T1, Toll-like receptor 7; assay: (§5) Antagonist activity at TLR7 in human PBMC assessed as inhibition of gardiquimod-induced TNF-alpha release after 12 hrs by bead array assay; format: functional; in short: as §1
Toll-like receptor 8 [12] = biological target: T2, Toll-like receptor 8; assay: Antagonist activity at TLR8 in human PBMC assessed as inhibition of CL075-induced IL-8 release after 12 hrs by bead array assay; format: functional; in short: as §2
Toll-like receptor 7 [13] = biological target: T1, Toll-like receptor 7; assay: Antagonist activity at TLR7 in human PBMC assessed as inhibition of gardiquimod-induced IL-6 release after 12 hrs by bead array assay; format: functional; in short: as §1
Toll-like receptor 8 [14] = biological target: T2, Toll-like receptor 8; assay: Antagonist activity at TLR8 in human PBMC assessed as inhibition of CL075-TNF-alpha release after 12 hrs by bead array assay; format: functional; in short: as §2
Toll-like receptor 7 [15] = biological target: T1, Toll-like receptor 7; assay: Agonist activity at human TLR7 expressed in HEK-Blue cells assessed as increase in NFkappaB activation by sAP reporter gene assay; format: functional, cell-based; in short: as §4
PBMC = assay: Immunostimulatory activity in human PBMC assessed as induction IFN-alpha production after 12 hrs by ELISA; format: functional, cell-based
In short: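 Healthy-donor PBMCs were prepared by Ficoll-Hypaque gradient and aliquoted at 10⁶ cells. Cells were stimulated 12 h with graded test concentrations. Supernatant was diluted 1:20 and IFN-α measured in triplicate by high-sensitivity human IFN-α ELISA.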

[16] = biological target: T4, Toll-like receptor 7 (Homo sapiens) (UniProt Q9NYK1); assay: as §3; format: functional; in short: as §1
T4 sequence (whole entry): T1 sequence (Q9NYK1 whole entry)

[17] = biological target: T4, Toll-like receptor 7 (Homo sapiens); assay: as §5; format: functional; in short: as §1
Toll-like receptor 8 [18] = biological target: T2, Toll-like receptor 8; assay: Agonist activity at human TLR8 expressed in HEK-Blue cells assessed as increase in NFkappaB activation by sAP reporter gene assay; format: functional, cell-based; in short: as §4

Sequence of Toll-like receptor 3 (Homo sapiens) (O15455 whole entry): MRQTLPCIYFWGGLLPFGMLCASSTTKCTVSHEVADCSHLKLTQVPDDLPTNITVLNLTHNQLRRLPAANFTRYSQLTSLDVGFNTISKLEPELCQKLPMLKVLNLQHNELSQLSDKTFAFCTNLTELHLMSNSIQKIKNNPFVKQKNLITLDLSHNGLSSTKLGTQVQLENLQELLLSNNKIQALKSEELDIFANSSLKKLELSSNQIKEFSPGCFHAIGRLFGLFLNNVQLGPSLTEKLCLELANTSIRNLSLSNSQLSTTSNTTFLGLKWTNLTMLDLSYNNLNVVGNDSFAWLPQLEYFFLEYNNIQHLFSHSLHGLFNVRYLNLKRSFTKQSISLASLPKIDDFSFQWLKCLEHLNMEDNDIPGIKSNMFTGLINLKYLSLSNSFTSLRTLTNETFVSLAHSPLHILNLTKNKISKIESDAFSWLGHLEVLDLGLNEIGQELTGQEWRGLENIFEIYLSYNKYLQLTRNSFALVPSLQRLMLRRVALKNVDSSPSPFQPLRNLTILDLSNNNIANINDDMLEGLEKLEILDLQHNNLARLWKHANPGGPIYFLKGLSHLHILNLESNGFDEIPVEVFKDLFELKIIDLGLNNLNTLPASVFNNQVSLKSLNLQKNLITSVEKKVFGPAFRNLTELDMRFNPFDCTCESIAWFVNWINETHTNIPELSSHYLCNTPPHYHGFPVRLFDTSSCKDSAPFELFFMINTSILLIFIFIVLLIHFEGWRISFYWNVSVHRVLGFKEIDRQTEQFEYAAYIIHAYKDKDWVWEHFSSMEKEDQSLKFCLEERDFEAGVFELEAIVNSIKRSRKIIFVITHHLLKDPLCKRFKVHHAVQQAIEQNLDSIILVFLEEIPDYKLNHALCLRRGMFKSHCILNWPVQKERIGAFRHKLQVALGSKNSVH

Structure (SMILES) | Activity [6] | EC50 (Toll-like receptor 7 [15]) | other results
Nc1nc2ccccc2c2c1nc(CCCc1nc3c(N)nc4ccccc4c3n1Cc1ccccc1)n2Cc1ccccc1 | inactive | – | IC50 (Toll-like receptor 7 [1]): 50 nM; IC50 (Toll-like receptor 8 [2]): 50 nM; IC50 (Toll-like receptor 7 [3]): 50 nM; IC50 (Toll-like receptor 8 [4]): 50 nM; IC50 (Toll-like receptor 7 [5]): 50 nM; IC50 (Toll-like receptor 8 [7]): 50 nM; IC50 (Toll-like receptor 7 [8]): 50 nM; IC50 (Toll-like receptor 8 [9]): 50 nM; inhibition [10]: Active; IC50 (Toll-like receptor 7 [11]): 50 nM; IC50 (Toll-like receptor 8 [12]): 50 nM; IC50 (Toll-like receptor 7 [13]): 50 nM; IC50 (Toll-like receptor 8 [14]): 50 nM
CCCCc1nc2c(N)nc3ccccc3c2n1Cc1ccc(CNC(=O)CCCCCCC(=O)NCc2ccc(Cn3c(CCCC)nc4c(N)nc5ccccc5c43)cc2)cc1 | inactive | 240 nM | Activity (PBMC): Dose-dependent effect
CCCCc1nc2c(NCCCCNc3nc4ccccc4c4c3nc(CCCC)n4Cc3ccccc3)nc3ccccc3c2n1Cc1ccccc1 | inactive | 2050 nM | –
CCCCc1nc2c(N)nc3ccc(NC(=O)CCCCCCC(=O)Nc4ccc5nc(N)c6nc(CCCC)n(Cc7ccc(CN)cc7)c6c5c4)cc3c2n1Cc1ccc(CN)cc1 | inactive | 4020 nM | –
Nc1nc2ccccc2c2c1nc(CCCCCCCCCCc1nc3c(N)nc4ccccc4c3n1Cc1ccccc1)n2Cc1ccccc1 | inactive | – | –
CCN(CC)CCCC(C)Nc1ccnc2cc(Cl)ccc12 (centres undefined) | – | – | inhibition [16]: Active; inhibition [17]: Active
Nc1nc2ccccc2c2c1nc(CCCCCCc1nc3c(N)nc4ccccc4c3n1Cc1ccccc1)n2Cc1ccccc1 | inactive | – | –
CCCCc1nc2c(N)nc3ccc(NC(=O)CCCCCCCCCCC(=O)Nc4ccc5nc(N)c6nc(CCCC)n(Cc7ccc(CN)cc7)c6c5c4)cc3c2n1Cc1ccc(CN)cc1 | inactive | 5400 nM | –
CCCCc1nc2c(N)nc3ccc(N)cc3c2n1Cc1ccc(CN)cc1 | inactive | 450 nM | –
CCCCc1nc2c(N)nc3ccc([N+](=O)[O-])cc3c2n1Cc1ccc(CN)cc1 | inactive | 560 nM | –
CCCCc1nc2c(NCCCCCCCCCCNc3nc4ccccc4c4c3nc(CCCC)n4Cc3ccccc3)nc3ccccc3c2n1Cc1ccccc1 | inactive | 3000 nM | –
CCCCc1nc2c(N)nc3ccc(NC(=O)CCCCC(=O)Nc4ccc5nc(N)c6nc(CCCC)n(Cc7ccc(CN)cc7)c6c5c4)cc3c2n1Cc1ccc(CN)cc1 | inactive | 7240 nM | Activity (PBMC): Dose-dependent effect
CCCCc1nc2c(NCCCCCCCCNc3nc4ccccc4c4c3nc(CCCC)n4Cc3ccccc3)nc3ccccc3c2n1Cc1ccccc1 | inactive | 560 nM | –
CCCCc1nc2c(N)nc3ccccc3c2n1Cc1ccc(CNC(=O)CCCCCCCCCCC(=O)NCc2ccc(Cn3c(CCCC)nc4c(N)nc5ccccc5c43)cc2)cc1 | inactive | 170 nM | Activity (PBMC): Dose-dependent effect; EC50 (Toll-like receptor 8 [18]): 4780 nM
CCCCc1nc2c(N)nc3ccccc3c2n1Cc1ccc(CNC(=O)CCCCC(=O)NCc2ccc(Cn3c(CCCC)nc4c(N)nc5ccccc5c43)cc2)cc1 | inactive | 110 nM | Activity (PBMC): Dose-dependent effect
Nc1nc2ccccc2c2c1nc(CCCCc1nc3c(N)nc4ccccc4c3n1Cc1ccccc1)n2Cc1ccccc1 | inactive | – | –
CCCCc1nc2c(NCCCCCCCCCCCCNc3nc4ccccc4c4c3nc(CCCC)n4Cc3ccccc3)nc3ccccc3c2n1Cc1ccccc1 | inactive | 1420 nM | Activity (PBMC): Dose-dependent effect

Reference: ChEMBL document CHEMBL2016459, “Toll-like receptor (TLR)-7 and -8 modulatory activities of dimeric imidazoquinolines” (J Med Chem, 2012)
